Tests used:
[1] = molecular target: Cannabinoid receptor 1 (Homo sapiens) (UniProt P21554); assay: Displacement of [3H]SR141716A from human CB1 expressed in CHO cells at 10 uM; assay type: cell-based
Outline: (§1)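 Membranes from CHO cells expressing hCB1 or hCB2 (40 µg per tube). Radioligand was 1 nM [3H]-SR141716A for CB1 or 1 nM [3H]-CP-55,940 for CB2. Competitor at 10 µM; nonspecific binding defined with 10 µM HU-210. Incubation 1 h at 30 °C in 50 mM Tris-HCl, 3 mM MgCl2, 1 mM EDTA, 0.5% BSA, pH 7.4. Filtered on PEI-treated GF/B and counted. Result is % displacement, ≥3 runs in duplicate, mean ± SEM.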

[2] = molecular target: Cannabinoid receptor 2 (Homo sapiens) (UniProt P34972); assay: Displacement of [3H]CP-55940 from human CB2 expressed in CHO cells at 10 uM; assay type: cell-based; outline: as §1
[3] = molecular target: T1, Fatty-acid amide hydrolase 1 (Rattus norvegicus, UniProt P97612); assay: Inhibitory activity against FAAH in Wistar rat brain homogenate at pH 9.0; assay type: tissue-based
T1 sequence (P97612 whole entry): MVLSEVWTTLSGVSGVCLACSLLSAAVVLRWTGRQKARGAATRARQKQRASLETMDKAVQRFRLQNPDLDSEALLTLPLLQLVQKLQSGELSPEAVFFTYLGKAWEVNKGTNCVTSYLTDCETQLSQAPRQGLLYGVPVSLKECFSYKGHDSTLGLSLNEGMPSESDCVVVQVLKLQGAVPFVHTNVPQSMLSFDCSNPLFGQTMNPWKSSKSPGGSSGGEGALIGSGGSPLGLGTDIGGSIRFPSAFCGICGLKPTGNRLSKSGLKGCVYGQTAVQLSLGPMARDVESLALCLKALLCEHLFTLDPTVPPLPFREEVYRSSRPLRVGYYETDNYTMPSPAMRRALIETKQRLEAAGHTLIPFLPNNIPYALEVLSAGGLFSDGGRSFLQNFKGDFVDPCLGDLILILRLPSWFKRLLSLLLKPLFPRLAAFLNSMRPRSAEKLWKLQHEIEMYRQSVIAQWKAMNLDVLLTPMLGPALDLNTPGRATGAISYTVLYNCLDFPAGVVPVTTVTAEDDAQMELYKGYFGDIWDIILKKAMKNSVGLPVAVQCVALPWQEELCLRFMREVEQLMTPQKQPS
Outline: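 Enzyme from male Wistar rat (250-300 g) brain membranes, washed by 36 000g spins and kept at -80 °C. Anandamide hydrolysis at pH 9.0 in 10 mM Tris-HCl, 1 mM EDTA, 0.1% BSA, 37 °C for 10 min. Stopped with cold chloroform/methanol, then the methanol/buffer phase was counted for radioactivity. Inhibition curves run ≥3 times in duplicate; IC50 by nonlinear regression, given as pI50 ± SEM.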

[4] = molecular target: T2, Fatty-acid amide hydrolase 1 (Rattus norvegicus) (UniProt P97612); assay: Inhibitory activity against FAAH in rat brain homogenate at 100 uM; assay type: tissue-based; settings: wistar
T2 sequence (whole entry): T1 sequence (P97612 whole entry)
Outline: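 Rat brain membrane homogenate hydrolysing anandamide in 10 mM Tris-HCl, 1 mM EDTA, 0.1% BSA, pH 7.6, at 37 °C for 10 min. Reaction quenched with cold chloroform/methanol; radioactivity counted in the aqueous methanol phase. Compound tested at 100 µM; percent inhibition of FAAH activity reported.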

Cannabinoid receptor 1 (Homo sapiens), sequence (P21554 whole entry): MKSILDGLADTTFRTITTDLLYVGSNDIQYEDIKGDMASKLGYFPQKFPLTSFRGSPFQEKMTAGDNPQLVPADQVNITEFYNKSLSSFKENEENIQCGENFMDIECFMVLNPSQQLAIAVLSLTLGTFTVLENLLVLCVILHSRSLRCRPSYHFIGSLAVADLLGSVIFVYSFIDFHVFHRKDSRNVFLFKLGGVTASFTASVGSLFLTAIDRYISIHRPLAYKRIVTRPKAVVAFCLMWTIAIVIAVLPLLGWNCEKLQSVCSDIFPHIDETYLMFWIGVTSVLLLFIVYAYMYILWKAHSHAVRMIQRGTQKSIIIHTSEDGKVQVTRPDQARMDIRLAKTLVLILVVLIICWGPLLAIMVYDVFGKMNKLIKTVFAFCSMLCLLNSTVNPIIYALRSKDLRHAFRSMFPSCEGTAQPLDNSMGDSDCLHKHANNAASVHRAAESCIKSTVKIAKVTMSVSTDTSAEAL
Cannabinoid receptor 2 (Homo sapiens), sequence (P34972 whole entry): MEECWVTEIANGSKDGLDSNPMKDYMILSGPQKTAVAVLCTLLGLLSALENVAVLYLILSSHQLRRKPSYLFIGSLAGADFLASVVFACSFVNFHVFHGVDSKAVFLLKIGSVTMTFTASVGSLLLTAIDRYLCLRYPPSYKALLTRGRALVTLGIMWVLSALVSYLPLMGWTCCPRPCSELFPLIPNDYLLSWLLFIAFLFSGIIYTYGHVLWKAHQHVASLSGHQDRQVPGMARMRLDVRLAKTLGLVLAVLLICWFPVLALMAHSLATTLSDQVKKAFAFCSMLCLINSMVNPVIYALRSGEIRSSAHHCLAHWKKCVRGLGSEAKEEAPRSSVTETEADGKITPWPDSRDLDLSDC

| Structure (SMILES) | Activity [1] [%] | Activity [2] [%] | IC50 [3] [µM] | Inhibition [4] [%] |
| --- | --- | --- | --- | --- |
| CCCCCCCCCCN1C(=O)NC(c2ccccc2)(c2ccccc2)C1=O | < 20 | < 20 |  |  |
| CCCCCCCCN1C(=O)NC(c2ccc(Cl)cc2)(c2ccc(Cl)cc2)C1=O | 39.5 | < 20 |  |  |
| CCCCCCCN1C(=O)CNC1=O | < 20 | < 20 |  |  |
| CCCCCCCN1C(=O)C(c2ccc(Br)cc2)(c2ccc(Br)cc2)NC1=S | 34.2 | < 20 |  |  |
| O=C1N(CCCO)C(=S)NC1(c1ccccc1)c1ccccc1 | 20.8 | < 20 |  |  |
| CCCCCCCCCCN1C(=O)C(c2ccccc2)(c2ccccc2)NC1=S | < 10 | < 20 | 1.35 |  |
| O=C1NC(c2ccccc2)(c2ccccc2)C(=O)N1CCc1ccccc1 | < 20 | < 20 |  |  |
| CCCCCCCCN1C(=O)NC(c2ccc(Br)cc2)(c2ccc(Br)cc2)C1=O | 45.1 | 21.1 |  |  |
| CCCCCCCCN1C(=O)C(c2ccccc2)(c2ccccc2)NC1=S | 38.8 | < 20 |  |  |
| CCCCCCCCN1C(=O)NC(c2ccccc2)(c2ccccc2)C1=O | 25.1 | < 20 |  |  |
| O=C1NC(c2ccc(Cl)cc2)(c2ccc(Cl)cc2)C(=O)N1Cc1ccccc1 | 72.2 | < 20 |  |  |
| CCCCCCCC/C=C\CCCCCCCCN1C(=O)C(c2ccccc2)(c2ccccc2)NC1=S | < 10 | < 10 |  |  |
| CCCCN1C(=O)CNC1=O | < 20 | < 20 |  | < 10 |
| O=C1NC(c2ccccc2)(c2ccccc2)C(=O)N1Cc1ccccc1 | 33.7 | < 20 |  |  |
| CCCCN1C(=O)NC(c2ccccc2)(c2ccccc2)C1=O | < 20 | < 20 |  |  |
| CCCCCCCCN1C(=O)C(c2ccc(Br)cc2)(c2ccc(Br)cc2)NC1=S | 23.4 | < 20 |  |  |
| CCN1C(=O)NC(c2ccccc2)(c2ccccc2)C1=O | < 20 | < 20 |  |  |
| CCCCN1C(=O)NC(c2ccc(Br)cc2)(c2ccc(Br)cc2)C1=O | 69.2 | 23.1 |  |  |
| O=C1NC(=S)N(c2ccccc2)C1c1ccccc1 (centres undefined) | < 20 | < 20 |  |  |
| CCCCCCCCN1C(=O)C(c2ccc(Cl)cc2)(c2ccc(Cl)cc2)NC1=S | 36.6 | < 10 |  |  |

| Structure (SMILES) | Activity [1] [%] | Activity [2] [%] | IC50 [3] [µM] | Inhibition [4] [%] |
| --- | --- | --- | --- | --- |
| COCCCN1C(=O)C(c2ccccc2)(c2ccccc2)NC1=S | 29.4 | < 20 |  |  |
| CCCCN1C(=O)C(c2ccc(Br)cc2)(c2ccc(Br)cc2)NC1=S | 73.8 | < 20 |  |  |
| CCCCCCCCCCCCCCCCN1C(=O)C(c2ccccc2)(c2ccccc2)NC1=S | < 10 | < 10 |  |  |
| CCCCCCCCCCCCCCN1C(=O)C(c2ccccc2)(c2ccccc2)NC1=S | < 10 | < 20 | 0.891 |  |
| O=C1N(Cc2ccccc2)C(=S)NC1(c1ccccc1)c1ccccc1 | 44.7 | < 20 |  |  |
| CCCCCCCCN1C(=O)NC(c2ccc(F)cc2)(c2ccc(F)cc2)C1=O | 40.1 | < 20 |  |  |
| CCN1C(=O)C(c2ccccc2)(c2ccccc2)NC1=S | 40 | < 10 |  |  |
| O=C1CNC(=S)N1c1ccccc1 | < 20 | < 20 |  | 25 |
| CCCCCN1C(=O)C(c2ccccc2)(c2ccccc2)NC1=S | 27.6 | < 20 |  |  |
| CCCCN1C(=O)NC(c2ccc(Cl)cc2)(c2ccc(Cl)cc2)C1=O | 51.2 | < 20 |  |  |
| CCCCCCCCN1C(=O)NC(c2ccc(C)cc2)(c2ccc(C)cc2)C1=O | 24.5 | < 20 |  |  |
| O=C1C(c2ccccc2)NC(=S)N1c1ccccc1 (centres undefined) | < 20 | < 20 |  |  |
| O=C1N(CCc2ccccc2)C(=S)NC1(c1ccccc1)c1ccccc1 | 29.3 | < 20 |  |  |
| O=C1NC(=O)C(c2ccccc2)(c2ccccc2)N1 | < 20 | < 20 |  |  |
| CCCCCCCN1C(=O)C(c2ccccc2)(c2ccccc2)NC1=S | 28.8 | < 20 |  |  |
| CCCCCCN1C(=O)C(c2ccccc2)(c2ccccc2)NC1=S | 21.9 | < 20 |  |  |
| CCCCCCCN1C(=O)C(c2ccc(Cl)cc2)(c2ccc(Cl)cc2)NC1=S | 67.8 | < 20 |  |  |
| CCCCCCCN1C(=O)C(c2ccccc2)(c2ccccc2)N(CCCCCCC)C1=S | < 20 | < 20 |  |  |
| O=C1NC(=S)NC1(c1ccccc1)c1ccccc1 | < 15 | < 10 |  |  |
| CCCCCCCN1C(=O)NC(c2ccc(Cl)cc2)(c2ccc(Cl)cc2)C1=O | 42.7 | < 20 |  |  |

| Structure (SMILES) | Activity [1] [%] | Activity [2] [%] | IC50 [3] [µM] | Inhibition [4] [%] |
| --- | --- | --- | --- | --- |
| CCCCCCCN1C(=O)NC(c2ccc(Br)cc2)(c2ccc(Br)cc2)C1=O | 44.8 | < 20 |  |  |
| CCCCCCCCCCCCCCCCCCN1C(=O)C(c2ccccc2)(c2ccccc2)NC1=S | < 10 | < 10 |  |  |
| O=C1CNC(=O)N1c1ccccc1 | < 20 | < 20 |  | 23 |
| CCCCN1C(=O)C(c2ccc(Cl)cc2)(c2ccc(Cl)cc2)NC1=S | 72.7 | < 20 |  |  |
| CCCCN1C(=O)C(c2ccccc2)(c2ccccc2)NC1=S | 42.8 | < 10 |  |  |
| O=C1N(c2ccccc2)C(=S)NC1(c1ccccc1)c1ccccc1 | 32.6 | < 20 |  |  |
| CCCCN1C(=O)CNC1=S | < 20 | < 20 |  | < 10 |
| O=C1N(Cc2ccccc2)C(=S)NC1(c1ccc(Cl)cc1)c1ccc(Cl)cc1 | 74.2 | < 15 |  |  |
| CCCCCCCCN1C(=O)NC(c2ccc(OC)cc2)(c2ccc(OC)cc2)C1=O | 31.2 | < 20 |  |  |
| CCCCCCCN1C(=O)NC(c2ccccc2)(c2ccccc2)C1=O | 23.4 | < 20 | 8.32 |  |
| CCCCCCCN1C(=O)C(c2ccccc2)N(c2ccccc2)C1=O (centres undefined) | 45.6 | < 20 |  |  |
| O=C1NC(c2ccccc2)C(=O)N1c1ccccc1 (centres undefined) | < 20 | < 20 |  |  |
| O=C1NC(=O)N(c2ccccc2)C1c1ccccc1 (centres undefined) | < 20 | < 20 |  |  |
| CCCCCCCN1C(=O)C(c2ccccc2)NC1=S (centres undefined) | < 20 | < 20 |  |  |
| CC(C)CN1C(=O)C(c2ccccc2)(c2ccccc2)NC1=S | 34.6 | < 10 |  |  |
| CCCCCCCCCCCCCCN1C(=O)NC(c2ccccc2)(c2ccccc2)C1=O | < 20 | < 20 |  |  |
| CCCCCN1C(=O)NC(c2ccccc2)(c2ccccc2)C1=O | 21.3 | < 20 |  |  |
| CCCCCCN1C(=O)NC(c2ccccc2)(c2ccccc2)C1=O | 29.9 | < 20 | 10 |  |
